Legend:
Mus musculus [1] = experiment: Toxicity in double APP/PS1 transgenic Alzheimer's disease mouse model assessed as carcinogenicity in intestine at 30 mg/kg/day, po for 80 days; assay type: organism-based; conditions: in vivo, 1920 h
How it was run: (§1)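 APP/PS1 double-transgenic mice, six months old, dosed by intragastric infusion at 30 mg/kg/day in 0.5% CMC-Na for 80 consecutive days (n = 10). Vehicle mice and wild-type C57BL/6 mice received blank 0.5% CMC-Na. Body weight tracked daily; diarrhoea, emesis-like behaviour and mortality monitored. At sacrifice, brain, subcutaneous layer, stomach, intestines, heart, lung, liver, spleen, kidneys and other organs examined for expansion or carcinogenicity.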

Mus musculus [2] = experiment: Induction of cell proliferation in C57BL/6 mouse hippocampal neurons in CA2 region assessed as BrdU-incorporation at 30 mg/kg, po administered via gavage for 7 days by immunohistochemical analysis (reference value: 2.4%); assay type: functional
How it was run: (§2)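 C57BL/6 mice, 12 weeks old, n = 6, individually housed beforehand without wheels. Compound gavaged 30 mg/kg/day for 7 days with daily IP BrdU 50 mg/kg; BrdU+ cells counted by immunohistochemistry per hippocampal volume; two-way ANOVA.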

Mus musculus [3] = experiment: Toxicity in C57BL/6 mouse assessed as mortality at 677 to 2000 mg/kg, ig measured continuously during first 4 hrs, intermittently for following 24 hrs and occasionally thereafter for 14 consecutive days; assay type: organism-based; conditions: in vivo, po
How it was run: (§3)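 Adult C57BL/6 mice, 12 weeks old, given single intragastric doses of 0, 677, 1333 or 2000 mg/kg (n = 6 per dose, 3 male and 3 female). Abnormal behaviour and deaths observed continuously for the first 4 h, intermittently over the next 24 h, then occasionally for 14 days to catch delayed effects.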

Mus musculus [4] = experiment: Toxicity in double APP/PS1 transgenic Alzheimer's disease mouse model assessed as carcinogenicity in liver at 30 mg/kg/day, po for 80 days; assay type: organism-based; conditions: in vivo, 1920 h; how it was run: as §1
Mus musculus [5] = experiment: Toxicity in double APP/PS1 transgenic Alzheimer's disease mouse model assessed as brain expansion at 30 mg/kg/day, po for 80 days; assay type: organism-based; conditions: in vivo, 1920 h; how it was run: as §1
Mus musculus [6] = experiment: Cognition enhancement activity in double APP/PS1 transgenic Alzheimer's disease mouse model assessed as time spent in effective region at 30 mg/kg/day, po for 80 days by Morris water maze test (reference value: 9.0 +/- 3.8 sec); assay type: functional
How it was run: (§4)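 APP/PS1 mice, six months old, gavaged 30 mg/kg/day in 0.5% CMC-Na for 80 days. Probe trial was a single 90 s free swim with the platform absent; effective region is twice the platform diameter. n = 10, mean ± SD, two-way ANOVA.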

Mus musculus [7] = experiment: Induction of cell proliferation in C57BL/6 mouse hippocampal neurons in CA2 region assessed as BrdU-incorporation at 0.5 uL/hr, icv for 7 days by immunohistochemical analysis (reference value: 2.4%); assay type: functional
Mus musculus [8] = experiment: Toxicity in double APP/PS1 transgenic Alzheimer's disease mouse model assessed as diarrhea at 30 mg/kg/day, po for 80 days; assay type: organism-based; conditions: in vivo, 1920 h; how it was run: as §1
Mus musculus [9] = experiment: Antialzheimer activity in double APP/PS1 transgenic Alzheimer's disease mouse model assessed as reduction in amyloid beta burden at 30 mg/kg/day, po for 80 days by immunochemical staining-based analysis relative to control; assay type: functional; parameters: scale not given: the % may be the effect or the level left
How it was run: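 APP/PS1 mice gavaged 30 mg/kg/day for 80 days (n = 10). Coronal sections immunostained with mOC64 anti-Aβ antibody; plaque burden is the percent area of a half coronal hemisphere.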

Mus musculus [10] = experiment: Cognition enhancement activity in double APP/PS1 transgenic Alzheimer's disease mouse model assessed as time spent in virtual platform at 30 mg/kg/day, po for 80 days by Morris water maze test (reference value: 1.9 +/- 0.2 sec); assay type: functional; how it was run: as §4
Mus musculus [11] = experiment: Toxicity in C57BL/6 mouse assessed as histological abnormalities of brain at 2000 mg/kg, ig after 14 consecutive days by hematoxylin/eosin dye-based microscopic analysis; assay type: organism-based; conditions: in vivo, po, 336 h
How it was run: (§5)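 Adult C57BL/6 mice, 12 weeks old, single intragastric doses of 0, 677, 1333 or 2000 mg/kg (n = 6 per dose, 3 male/3 female); behaviour and mortality observed over 14 days; liver, heart, lung and brain examined by HE staining at 2000 mg/kg.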

Mus musculus [12] = experiment: Toxicity in C57BL/6 mouse assessed as histological abnormalities of liver at 2000 mg/kg, ig after 14 consecutive days by hematoxylin/eosin dye-based microscopic analysis; assay type: organism-based; conditions: in vivo, po, 336 h; how it was run: as §5
Mus musculus [13] = experiment: Induction of cell proliferation in C57BL/6 mouse hippocampal neurons in DG region assessed as BrdU-incorporation at 30 mg/kg, po administered via gavage for 7 days by immunohistochemical analysis (reference value: 2.2%); assay type: functional; how it was run: as §2
Mus musculus [14] = experiment: Toxicity in C57BL/6 mouse assessed as effect on food intake at 677 to 2000 mg/kg, ig measured continuously during first 4 hrs, intermittently for following 24 hrs and occasionally thereafter for 14 consecutive days; assay type: organism-based; conditions: in vivo, po
Mus musculus [15] = experiment: Toxicity in C57BL/6 mouse assessed as effect on body weight at 677 to 2000 mg/kg, ig measured continuously during first 4 hrs, intermittently for following 24 hrs and occasionally thereafter for 14 consecutive days; assay type: organism-based; conditions: in vivo, po
Mus musculus [16] = experiment: Toxicity in C57BL/6 mouse assessed as macroscopic abnormalities of spleen at 677 to 2000 mg/kg, ig after 14 consecutive days; assay type: organism-based; conditions: in vivo, po
Mus musculus [17] = experiment: Induction of cell proliferation in C57BL/6 mouse hippocampal neurons in DG region assessed as BrdU-incorporation at 0.5 uL/hr, icv for 7 days by immunohistochemical analysis (reference value: 7.8%); assay type: functional
Mus musculus [18] = experiment: Cognition enhancement activity in double APP/PS1 transgenic Alzheimer's disease mouse model assessed as swimming path length in correct quadrant at 30 mg/kg/day, po for 80 days by Morris water maze test (reference value: 295.3 +/- 46.9 cm); assay type: functional; how it was run: as §4
Mus musculus [19] = experiment: Cognition enhancement activity in double APP/PS1 transgenic Alzheimer's disease mouse model assessed as swimming path length in virtual platform at 30 mg/kg/day, po for 80 days by Morris water maze test (reference value: 9.1 +/- 2.8 cm); assay type: functional; how it was run: as §4
Mus musculus [20] = experiment: Toxicity in double APP/PS1 transgenic Alzheimer's disease mouse model assessed as carcinogenicity in lung at 30 mg/kg/day, po for 80 days; assay type: organism-based; conditions: in vivo, 1920 h; how it was run: as §1
Mus musculus [21] = experiment: Toxicity in double APP/PS1 transgenic Alzheimer's disease mouse model assessed as effect on body weight at 30 mg/kg/day, po for 80 days; assay type: organism-based; conditions: in vivo, 1920 h; how it was run: as §1
Mus musculus [22] = experiment: Toxicity in C57BL/6 mouse assessed as abnormal behavior at 677 to 2000 mg/kg, ig measured continuously during first 4 hrs, intermittently for following 24 hrs and occasionally thereafter for 14 consecutive days; assay type: organism-based; conditions: in vivo, po; how it was run: as §3
[23] = Metabolic stability in Sprague-Dawley rat liver microsomes assessed as metabolic rate constant at 100 uM up to 180 mins by HPLC-UV analysis; conditions: 3 h
Mus musculus [24] = experiment: Induction of cell proliferation in C57BL/6 mouse hippocampal neurons in CA3 region assessed as BrdU-incorporation at 0.5 uL/hr, icv for 7 days by immunohistochemical analysis (reference value: 1.4%); assay type: functional
Mus musculus [25] = experiment: Toxicity in double APP/PS1 transgenic Alzheimer's disease mouse model assessed as carcinogenicity in stomach at 30 mg/kg/day, po for 80 days; assay type: organism-based; conditions: in vivo, 1920 h; how it was run: as §1

| SMILES | Activity (Mus musculus [1]) | Activity (Mus musculus [2]) [%] | Activity (Mus musculus [3]) | Activity (Mus musculus [4]) | Activity (Mus musculus [5]) | Time (Mus musculus [6]) [s] | Activity (Mus musculus [7]) [%] | Activity (Mus musculus [8]) | Activity (Mus musculus [9]) | Time (Mus musculus [10]) [s] | Activity (Mus musculus [11]) | Activity (Mus musculus [12]) | Activity (Mus musculus [13]) [%] | Activity (Mus musculus [14]) | Activity (Mus musculus [15]) | Activity (Mus musculus [16]) | Activity (Mus musculus [17]) [%] | Activity (Mus musculus [18]) [cm] | Activity (Mus musculus [19]) [cm] | Activity (Mus musculus [20]) | other results |
| --- | --- | --- | --- | --- | --- | --- | --- | --- | --- | --- | --- | --- | --- | --- | --- | --- | --- | --- | --- | --- | --- |
| Cl.Oc1c(Cl)cc(Cl)c2ccc(-c3cc4cc5c(cc4[nH]3)OCO5)nc12 | Non-Toxic | 16.3 | Non-Toxic | Non-Toxic | Non-Toxic | 16.7 | 38 | Non-Toxic | 26% | 2.6 | Non-Toxic | Non-Toxic | 17 | Non-Toxic | Non-Toxic | Non-Toxic | 31.2 | 473.5 | 15 | Non-Toxic | Activity (Mus musculus [21]): Non-Toxic; Activity (Mus musculus [22]): Non-Toxic; K [23]: 0.00178 min⁻¹; Activity (Mus musculus [24]): 37.6%; Activity (Mus musculus [25]): Non-Toxic |
| Cl.Oc1ccc2[nH]c(-c3ccc4c(Cl)cc(Cl)c(O)c4n3)cc2c1 | Non-Toxic | 24.3 | Non-Toxic | Non-Toxic | Non-Toxic | 18 | 39.6 | Non-Toxic | <=54% | 3.2 | Non-Toxic | Non-Toxic | 30.6 | Non-Toxic | Non-Toxic | Non-Toxic | 41.3 | 533.3 | 22.1 | Non-Toxic | Activity (Mus musculus [21]): Non-Toxic; Activity (Mus musculus [22]): Non-Toxic; K [23]: 0.00593 min⁻¹; Activity (Mus musculus [24]): 36.5%; Activity (Mus musculus [25]): Non-Toxic |
